Laboratory results from ChEMBL document CHEMBL1142179, “Association of fluconazole area under the concentration-time curve/MIC and dose/MIC ratios with mortality in nonneutropenic patients with candidemia” (2007).
Values after ≈ are worked out from the molar mass of the structure shown.

Key:
Type in all cases: functional
[1] = organism: Homo sapiens; assay: Mortality rate stratified by 24 hrs MIC in dose-dependently susceptible Candida species infected patient
Outline: (§1)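 Patients were fluconazole-treated nonneutropenic adults with candidemia. Isolate MICs were obtained by CLSI M27-A2 broth microdilution, read at 24 or 48 h. Patients were grouped by susceptibility breakpoint category. Mortality was compared by chi-square analysis.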

[2] = system: Candida albicans; assay: Ratio of AUC in candidemia patient to MIC against Candida albicans
Outline: (§2)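 Bloodstream Candida isolates came from hospitalized adults treated with fluconazole. MICs were measured by CLSI M27-A2 broth microdilution in RPMI 1640-2% dextrose with 0.165 M MOPS, pH 7.0. Fluconazole was tested in doubling dilutions of 0.5–256 μg/ml at 35°C, read at 24 and 48 h as a marked drop in turbidity. AUC is the individual dose divided by clearance estimated from creatinine clearance. The ratio is AUC divided by the 24- or 48-h MIC.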

[3] = system: Clavispora lusitaniae; assay: Antimicrobial activity against Candida lusitaniae at 48 hrs
Outline: (§3)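 Bloodstream isolates from hospitalized candidemia patients, stored at −70°C and subcultured overnight on Sabouraud dextrose agar. Tested by CLSI M27-A2 broth microdilution in RPMI 1640-2% dextrose with 0.165 M MOPS, pH 7.0. Fluconazole was given as serial doubling dilutions from 0.5 to 256.0 μg/ml. Inoculum was a 0.5 McFarland suspension diluted to 2×. Plates were incubated at 35°C. MIC was read at 24 and 48 h as a marked reduction in turbidity, with ATCC 6258 and ATCC 22019 as QC strains.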

[4] = system: Clavispora lusitaniae; assay: Antimicrobial activity against Candida lusitaniae at 24 hrs; outline: as §3
[5] = system: Nakaseomyces glabratus; assay: Antimicrobial activity against Candida glabrata at 24 hrs; outline: as §3
[6] = system: Candida albicans; assay: Ratio of weight normalized daily dose in candidemia patient to MIC at 24 hrs against Candida albicans
Outline: (§4)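 Fluconazole daily dose (mg/kg) of each nonneutropenic candidemia patient divided by the MIC of their bloodstream isolate. MIC by CLSI M27-A2 broth microdilution in RPMI 1640-2% dextrose, 0.165 M MOPS, pH 7.0. Serial doubling dilutions ran 0.5–256.0 μg/ml. Inoculum was a 0.5 McFarland suspension diluted to 2×. Incubated at 35°C; MIC read at 24 and 48 h as marked turbidity reduction.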

[7] = system: Candida albicans; assay: Ratio of weight normalized daily dose in candidemia patient to MIC against Candida albicans; outline: as §4
[8] = organism: Homo sapiens; assay: Mortality rate in Candida lusitaniae infected candidemia patient
Outline: (§5)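 Subjects were adults (≥18 y) hospitalized >48 h before a Candida-positive blood culture, enrolled 2002–2005 at two hospitals, and treated with fluconazole. Patients were excluded if fluconazole started >24 h before culture or >2 days after it. Species was identified by Vitek YBC or API 20C Aux. Mortality is given per infecting species.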

[9] = system: Candida albicans; assay: Antimicrobial activity against Candida albicans at 48 hrs; outline: as §3
[10] = organism: Homo sapiens; assay: Mortality rate stratified by 48 hrs MIC in susceptible Candida species infected patient; outline: as §1
[11] = organism: Homo sapiens; assay: Mortality rate stratified by 24 hrs MIC in resistant Candida species infected patient; outline: as §1
[12] = system: Candida; assay: Ratio of weight normalized daily dose in non-surviving candidemia patient to MIC at 24 hrs against Candida species
Outline: (§6)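 MICs for patient Candida blood isolates were measured by CLSI M27-A2 microdilution in RPMI 1640-2% dextrose with 0.165 M MOPS, pH 7.0. Fluconazole was tested at 0.5–256 μg/ml in doubling dilutions, incubated at 35°C, and read at 24 h and 48 h by marked turbidity reduction. The fluconazole dose in mg/kg body weight was divided by the 24-h or 48-h MIC.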

[13] = organism: Homo sapiens; assay: Mortality rate stratified by 24 hrs MIC in susceptible Candida species infected patient; outline: as §1
[14] = system: Clavispora lusitaniae; assay: Ratio of AUC in candidemia patient to MIC against Candida lusitaniae; outline: as §2
[15] = system: Candida tropicalis; assay: Antimicrobial activity against Candida tropicalis at 24 hrs; outline: as §3
[16] = system: Candida tropicalis; assay: Antimicrobial activity against Candida tropicalis at 48 hrs; outline: as §3
[17] = organism: Homo sapiens; assay: Mortality rate stratified by 48 hrs MIC in dose-dependently susceptible Candida species infected patient; outline: as §1
[18] = organism: Homo sapiens; assay: Mortality rate in Candida albicans infected candidemia patient; outline: as §5
[19] = organism: Homo sapiens; assay: Ratio of weight normalized daily dose in non-surviving candidemia patient to MIC at 48 hrs against Candida species; outline: as §6
[20] = system: Clavispora lusitaniae; assay: Ratio of weight normalized daily dose in candidemia patient to MIC against Candida lusitaniae; outline: as §6
[21] = system: Candida albicans; assay: Ratio of weight normalized daily dose in candidemia patient to MIC at 48 hrs against Candida albicans; outline: as §4
[22] = system: Nakaseomyces glabratus; assay: Antimicrobial activity against Candida glabrata at 48 hrs; outline: as §3
[23] = system: Candida; assay: Ratio of AUC in non-surviving candidemia patient to MIC at 48 hrs against Candida species; outline: as §2
[24] = organism: Homo sapiens; assay: Mortality rate in Candida glabrata infected candidemia patient; outline: as §5
[25] = system: Nakaseomyces glabratus; assay: Ratio of weight normalized daily dose in candidemia patient to MIC at 48 hrs against Candida glabrata; outline: as §6
[26] = system: Candida parapsilosis; assay: Ratio of weight normalized daily dose in candidemia patient to MIC against Candida parapsilosis; outline: as §6
[27] = organism: Homo sapiens; assay: Mortality rate stratified by 48 hrs MIC in resistant Candida species infected patient; outline: as §1
[28] = system: Candida tropicalis; assay: Ratio of AUC in candidemia patient to MIC against Candida tropicalis; outline: as §2
[29] = organism: Homo sapiens; assay: Mortality rate in Candida parapsilosis infected candidemia patient; outline: as §5
[30] = system: Candida tropicalis; assay: Ratio of weight normalized daily dose in candidemia patient to MIC against Candida tropicalis; outline: as §6
[31] = organism: Homo sapiens; assay: Mortality rate in Candida tropicalis infected candidemia patient; outline: as §5
[32] = system: Nakaseomyces glabratus; assay: Ratio of AUC in candidemia patient to MIC against Candida glabrata; outline: as §2
[33] = system: Candida parapsilosis; assay: Ratio of AUC in candidemia patient to MIC against Candida parapsilosis; outline: as §2
[34] = system: Candida parapsilosis; assay: Antimicrobial activity against Candida parapsilosis at 24 hrs; conditions: Lodderomyces parapsilosis; outline: as §3
[35] = system: Candida; assay: Ratio of weight normalized daily dose in surviving candidemia patient to MIC at 24 hrs against Candida species
Outline: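 Weight-normalized fluconazole daily dose (mg/kg) was divided by the isolate MIC read at 24 h (CLSI M27-A2 broth microdilution, 35°C). Ratios were log10-transformed before analysis. Surviving patients were compared with nonsurvivors, with logistic regression used against mortality.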

[36] = system: Nakaseomyces glabratus; assay: Ratio of weight normalized daily dose in candidemia patient to MIC at 24 hrs against Candida glabrata; outline: as §6
[37] = system: Candida; assay: Ratio of AUC in surviving candidemia patient to MIC at 24 hrs against Candida species; outline: as §2
[38] = system: Candida parapsilosis; assay: Antimicrobial activity against Candida parapsilosis at 48 hrs; conditions: Lodderomyces parapsilosis; outline: as §3
[39] = system: Nakaseomyces glabratus; assay: Ratio of weight normalized daily dose in candidemia patient to MIC against Candida glabrata; outline: as §6
[40] = system: Candida albicans; assay: Antimicrobial activity against Candida albicans at 24 hrs; outline: as §3
[41] = system: Candida; assay: Ratio of AUC in surviving candidemia patient to MIC at 48 hrs against Candida species; outline: as §2
[42] = system: Candida; assay: Ratio of weight normalized daily dose in surviving candidemia patient to MIC at 48 hrs against Candida species; outline: as §6

SMILES: OC(Cn1cncn1)(Cn1cncn1)c1ccc(F)cc1F [FLUCONAZOLE]
- Activity [1]: 50%
- RatioAUC/MIC [2]: 946
- MIC50 [3]: 0.5 µg/mL (≈ 1.63 µM)
- MIC90 [3]: 8 µg/mL (≈ 26.1 µM)
- MIC50 [4]: 2 µg/mL (≈ 6.53 µM)
- MIC50 [5]: 4 µg/mL (≈ 13.1 µM)
- Ratio [6]: 15.39
- Ratio [7]: 15.4
- Activity [8]: 33.3%
- MIC50 [9]: 0.5 µg/mL (≈ 1.63 µM)
- MIC90 [9]: 8 µg/mL (≈ 26.1 µM)
- Activity [10]: 18%
- Activity [11]: 50%
- Ratio [12]: 7
- Activity [13]: 18%
- RatioAUC/MIC [14]: 232
- MIC50 [15]: 1 µg/mL (≈ 3.27 µM)
- MIC50 [16]: 0.5 µg/mL (≈ 1.63 µM)
- MIC90 [16]: 8 µg/mL (≈ 26.1 µM)
- Activity [17]: 50%
- Activity [18]: 16.3%
- Ratio [19]: 6.1
- Ratio [20]: 3.3
- Ratio [21]: 13.17
- MIC50 [22]: 0.5 µg/mL (≈ 1.63 µM)
- MIC90 [22]: 8 µg/mL (≈ 26.1 µM)
- Ratio [23]: 496
- Activity [24]: 36.4%
- Ratio [25]: 1.51
- Ratio [26]: 10.7
- Activity [27]: 50%
- RatioAUC/MIC [28]: 657
- Activity [29]: 0%
- Ratio [30]: 11.4
- Activity [31]: 0%
- RatioAUC/MIC [32]: 182
- RatioAUC/MIC [33]: 635
- MIC50 [34]: 1.25 µg/mL (≈ 4.08 µM)
- Activity [35]: 13.3
- Ratio [36]: 1.88
- Ratio [37]: 775
- MIC50 [38]: 0.5 µg/mL (≈ 1.63 µM)
- MIC90 [38]: 8 µg/mL (≈ 26.1 µM)
- Ratio [39]: 1.9
- MIC50 [40]: 0.25 µg/mL (≈ 0.816 µM)
- Ratio [41]: 614
- Ratio [42]: 10.7
